Values after ≈ are worked out from the molar mass of the structure shown.
How the values were obtained:
[1] = biological target: T1, Quinolone resistance protein NorA (Staphylococcus aureus) (UniProt P0A0J7); assay: Inhibition of NorA in Staphylococcus aureus 1199 assessed as reduction in ciprofloxacin MIC by microdilution technique
T1 sequence (whole entry): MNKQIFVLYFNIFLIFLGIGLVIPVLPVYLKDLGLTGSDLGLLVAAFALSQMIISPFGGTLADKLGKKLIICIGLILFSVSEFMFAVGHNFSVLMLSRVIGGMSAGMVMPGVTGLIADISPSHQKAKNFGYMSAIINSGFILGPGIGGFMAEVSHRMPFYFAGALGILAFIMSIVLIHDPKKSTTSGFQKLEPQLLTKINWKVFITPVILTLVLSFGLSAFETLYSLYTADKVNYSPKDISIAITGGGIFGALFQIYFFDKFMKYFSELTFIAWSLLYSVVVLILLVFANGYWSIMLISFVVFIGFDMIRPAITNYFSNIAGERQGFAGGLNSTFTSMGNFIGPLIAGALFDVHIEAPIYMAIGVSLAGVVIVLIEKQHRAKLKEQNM
In short: (§1)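 Checkerboard combination: fresh scalar dilutions of test compound crossed with ciprofloxacin dilutions. Ciprofloxacin MIC determined by broth microdilution per CLSI guidelines, in duplicate. The result is the fold reduction in ciprofloxacin MIC relative to ciprofloxacin alone, read at the stated test-compound concentration. Reserpine served as reference inhibitor.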

[2] = biological target: T1, Quinolone resistance protein NorA (Staphylococcus aureus); assay: Inhibition of NorA in Staphylococcus aureus 1199B assessed as reduction in ethidium bromide efflux at 50 uM by fluorimetry after 5 mins
In short: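 S. aureus SA-1199B (NorA overexpressing via promoter up-mutation; GrlA A116E), EtBr-loaded cells. EtBr loss measured fluorometrically over a 5 min time course, in duplicate, as mean total efflux. Percent reduction calculated versus efflux without compound. Test compound at 50 μM; increasing concentrations were also run for dose-response profiles.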

[3] = biological target: T1, Quinolone resistance protein NorA (Staphylococcus aureus); assay: Inhibition of NorA in Staphylococcus aureus 1199B expressing GrlA A116E mutant assessed as reduction in ciprofloxacin MIC at 1.56 ug/ml by microdilution technique; in short: as §1
Staphylococcus aureus [4] = assay: Potentiation of ciprofloxacin MIC against NorA deficient Staphylococcus aureus K1902 by microdilution technique; assay type: functional
In short: (§2)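 MICs run in duplicate by broth microdilution following CLSI guidelines. Ciprofloxacin MICs were also determined with scalar dilutions of freshly prepared test compound solutions in checkerboard combination format. Strain panel: SA-K1902 (norA-), SA-K2378 (norA++), SA-1199 (norA wild-type), SA-1199B (norA++, GrlA A116E) and ATCC 25923 wild-type control.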

Staphylococcus aureus [5] = assay: Antibacterial activity against Staphylococcus aureus K2378 overexpressing NorA by microdilution technique; assay type: functional
In short: (§3)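 Intrinsic MIC of each test compound, run alone, by broth microdilution per CLSI guidelines, in duplicate.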

Staphylococcus aureus [6] = assay: Antibacterial activity against wild type Staphylococcus aureus ATCC 25923 by microdilution technique; assay type: functional; in short: as §3
[7] = biological target: T1, Quinolone resistance protein NorA (Staphylococcus aureus); assay: Inhibition of NorA in Staphylococcus aureus K2378 assessed as reduction in ciprofloxacin MIC at 1.56 ug/ml by microdilution technique; in short: as §1
Staphylococcus aureus [8] = assay: Antibacterial activity against Staphylococcus aureus 1199 expressing wild type NorA by microdilution technique
Staphylococcus aureus [9] = assay: Antibacterial activity against NorA deficient Staphylococcus aureus K1902 by microdilution technique; assay type: functional; in short: as §3
Staphylococcus aureus [10] = assay: Antibacterial activity against Staphylococcus aureus 1199B overexpressing wild type NorA and GrlA A116E mutant by microdilution technique; assay type: functional; in short: as §3
Staphylococcus aureus [11] = assay: Potentiation of ciprofloxacin MIC against wild type Staphylococcus aureus ATCC 25923 by microdilution technique; assay type: functional; in short: as §2
Staphylococcus aureus [12] = assay: Antibacterial activity against Staphylococcus aureus 1199B by microdilution technique; assay type: functional; in short: as §2
[13] = biological target: T1, Quinolone resistance protein NorA (Staphylococcus aureus); assay: Inhibition of NorA in Staphylococcus aureus 1199B expressing GrlA A116E mutant assessed as reduction in ciprofloxacin MIC at 12.5 ug/ml by microdilution technique; in short: as §1
[14] = biological target: T1, Quinolone resistance protein NorA (Staphylococcus aureus); assay: Inhibition of NorA in Staphylococcus aureus 1199B expressing GrlA A116E mutant assessed as reduction in ciprofloxacin MIC at 25 ug/ml by microdilution technique
In short: (§4)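 Ciprofloxacin MICs were measured in duplicate by broth microdilution following CLSI guidelines, alone and in checkerboard combination with scalar dilutions of freshly prepared test compound. Potentiation was scored as the reduction in ciprofloxacin MIC. Strains: SA-1199B (NorA overexpressed via promoter up-mutation, plus GrlA A116E) and ATCC 25923 (wild-type control).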

[15] = biological target: T1, Quinolone resistance protein NorA (Staphylococcus aureus); assay: Inhibition of NorA in Staphylococcus aureus K2378 assessed as reduction in ciprofloxacin MIC at 3.13 ug/ml by microdilution technique
In short: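 CLSI broth microdilution checkerboard combining ciprofloxacin with scalar dilutions of freshly prepared test compound, in duplicate, against S. aureus SA-K2378 (NorA-overexpressing; SA-K1902 norA-negative as paired strain). Value is the ciprofloxacin MIC reduction with test compound present at the stated fixed concentration.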

[16] = biological target: T1, Quinolone resistance protein NorA (Staphylococcus aureus); assay: Inhibition of NorA in Staphylococcus aureus K2378 assessed as reduction in ciprofloxacin MIC at 12.5 ug/ml by microdilution technique; in short: as §1
[17] = biological target: T1, Quinolone resistance protein NorA (Staphylococcus aureus); assay: Inhibition of NorA in Staphylococcus aureus 1199 assessed as reduction in ciprofloxacin MIC at 0.78 ug/ml by microdilution technique
In short: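 Checkerboard combination of ciprofloxacin with freshly prepared test compound in S. aureus SA-1199 (norA wild-type). Ciprofloxacin MIC determined in duplicate by CLSI microdilution in the presence of fixed compound concentrations.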

Staphylococcus aureus [18] = assay: Potentiation of ciprofloxacin MIC against wild type Staphylococcus aureus ATCC 25923 at 3.13 ug/ml by microdilution technique; assay type: functional; in short: as §4

| Structure (SMILES) | fold change (FC) [1] | inhibition [2] | fold change (FC) [3] | fold change (FC) (Staphylococcus aureus [4]) | MIC (Staphylococcus aureus [5]) | MIC (Staphylococcus aureus [6]) | fold change (FC) [7] | MIC (Staphylococcus aureus [8]) | MIC (Staphylococcus aureus [9]) | MIC (Staphylococcus aureus [10]) | fold change (FC) (Staphylococcus aureus [11]) | MIC (Staphylococcus aureus [12]) | fold change (FC) [13] | fold change (FC) [14] | fold change (FC) [15] | fold change (FC) [16] | fold change (FC) [17] | fold change (FC) (Staphylococcus aureus [18]) |
| --- | --- | --- | --- | --- | --- | --- | --- | --- | --- | --- | --- | --- | --- | --- | --- | --- | --- | --- |
| Cn1cccc1-c1nc2cc(NC(=O)c3ccccc3)ccc2[nH]1 | 4 | 94.3% |  |  |  |  |  |  |  |  |  |  |  |  |  |  |  |  |
| CC[C@H]1CCc2nc(SCc3ccc(C(=O)O)cc3)c(C#N)c(C(F)(F)F)c2C1 | 2 | 71.7% | 2 | 2 | 6.25 µg/mL (≈ 14.9 µM) | 6.25 µg/mL (≈ 14.9 µM) | 16 | 12.5 µg/mL (≈ 29.7 µM) | 6.25 µg/mL (≈ 14.9 µM) | 6.25 µg/mL (≈ 14.9 µM) | 2 | 15 µM (≈ 6.31 µg/mL) |  |  |  |  |  |  |
| C[C@@H](NCc1cccc(OCc2ccccc2)c1)[C@@H](O)c1ccccc1 | 2 | 86.6% |  | 2 | 50 µg/mL (≈ 144 µM) | 100 µg/mL (≈ 288 µM) |  | 100 µg/mL (≈ 288 µM) | 100 µg/mL (≈ 288 µM) | > 100 µg/mL | 2 | > 288 µM | 4 | 16 | 4 | 16 |  |  |
| Cc1ccc(S(=O)(=O)Nc2ccc3[nH]c(-c4cccn4C)nc3c2)cc1 |  | 88.2% |  |  | > 100 µg/mL | > 100 µg/mL |  | > 100 µg/mL | > 100 µg/mL | > 100 µg/mL |  | > 273 µM |  |  |  |  | 8 | 8 |
| OC(CNCc1cccc(OCc2ccccc2)c1)c1ccccc1 (configuration not stated) | 4 | 88.4% |  |  |  |  |  |  |  |  |  |  |  |  |  |  |  |  |
| CC[C@H](C)N1C(=O)S/C(=C/c2ccc(-c3cc(C(=O)O)ccc3Cl)o2)C1=O | 2 | 81% |  | 2 | 50 µg/mL (≈ 123 µM) | 50 µg/mL (≈ 123 µM) |  | 25 µg/mL (≈ 61.6 µM) | 50 µg/mL (≈ 123 µM) | 50 µg/mL (≈ 123 µM) | 2 | 123 µM (≈ 49.9 µg/mL) | 8 |  | 32 | 32 |  |  |
